Experiments:
[1] = system: BCL2L1(BCL-XL)-BAX interaction; assay: PCA lysate mixing protocol BCL2L1-L1 + BAX-L2; assay type: biochemical; settings: 1 µM ABT-737 incubated with BCL2L1-L1 lysate 1 h prior to BAX-L2 lysate
[2] = system: NCI-H460 human lung cancer cells; assay: Cell viability; assay type: cell-based; settings: CQ 10 µM, 4 days
NCI-H1299 cells = assay: Cell viability; assay type: cell-based, human; settings: CQ, 4 days
Outline: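 HEC-1A (DMEM/F12) and NCI-H1299 (RPMI) cells, media with 10% FBS, plated at 2000 cells/well and treated next day with test compound 10 µM. CQ 10 µM was used in HEC-1 cells. CellTiter-Glo luminescence read after 4 days and expressed as growth relative to DMSO. Mean ± SD; n = 11 for HEC-1A, n = 6 for NCI-H1299. One-way ANOVA with Tukey.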

PANC1 cells = assay: Cell viability; assay type: cell-based, human; settings: CQ 10 µM, day 4; stated as similar to compound 189
[3] = system: autophagosomes and autolysosomes in RFP-GFP-LC3B PANC1 cells; assay: Autophagy flux assay in RFP-GFP-LC3B PANC1 stable cells; assay type: cell-based, human; settings: RFP-GFP-LC3B PANC1, CQ 10 µM, 24 h
Outline: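 PANC1 cells transfected with an RFP-GFP-LC3B vector and kept two weeks under puromycin to give a stable polyclonal line. Plated on coverslips at 3X105 cells/well and treated next day, with CQ 10 µM as a comparator. After 24 h: DAPI stain, 4% paraformaldehyde fixation, confocal imaging. Autophagosomes RFP+GFP+; autolysosomes counted as red minus green dots per cell. Normalised to DMSO, mean ± SD, n = 3 biological repeats, two-way ANOVA/Sidak.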

CN(C)CC[C@H](CSc1ccccc1)Nc1ccc(S(=O)(=O)NC(=O)c2ccc(N3CCN(Cc4ccccc4-c4ccc(Cl)cc4)CC3)cc2)cc1[N+](=O)[O-] [ABT-737]
luminescence in BCL2L1-L1/BAX-L2 PCA [1]: significant decrease in luminescence

CCN(CC)CCCC(C)Nc1ccnc2cc(Cl)ccc12 (centres unmarked) [CQ, chloroquine]
effect on growth of NCI-H460 cells [2]: no effect | response of NCI-H1299 cells (viability) (NCI-H1299 cells): did not respond | reduction of growth of PANC1 cells (PANC1 cells): > 50% | number of autophagosomes and autolysosomes per cell [3]: shift toward increased number of autophagosomes at the expense of autolysosomes
